In ChEMBL document CHEMBL3244186, “Synthesis and evaluation of the thiosemicarbazone, dithiocarbazonate, and 2'-pyrazinylhydrazone of pyrazinecarboxaldehyde as agents for the treatment of iron overload” (J Med Chem, 1979):

Legend:
[1] = Iron chelating activity assessed as removal of [59]-Fe from [59]-Fe-labeled transferrin at 1 mM measured per hr by spectrometric analysis; type: physicochemical; conditions: 1000 µM
How it was run: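 About 10^6 cpm of 59Fe-labeled transferrin in 1.0 mL of 0.1 M Hepes (pH 7.00), inside a dialysis sack, dialyzed at room temperature against 25.0 mL of 1.00 mM ligand in the same buffer. Dialysate aliquots of 1.00 mL taken at intervals were gamma-counted (800-1400 keV window). Initial release rates were derived from these counts.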

[2] = tested on: Mus musculus; experiment: Iron chelating activity in iron-overloaded BDF1 mouse assessed as daily urinary iron level at 40 mg/kg, ip treated from day 8 to 13 after erythrocyte suspension injection on day 1, 3 and 5 by atomic absorption spectroscopic analysis; type: functional, Urine; conditions: route intraperitoneal
[3] = tested on: Mus musculus; experiment: Iron chelating activity in iron-overloaded BDF1 mouse assessed as iron level in liver at 40 mg/kg, ip treated from day 8 to 13 after erythrocyte suspension injection on day 1, 3 and 5 by atomic absorption spectroscopic analysis; type: functional; conditions: route intraperitoneal
How it was run: (§1)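 Iron-loaded male BDF1 mice (10 per group) given ip drug in EtOH/Tween 80/saline vehicle daily on days 8-13. On day 15, under Et2O, mice were exsanguinated. Organs were washed, frozen, thawed, weighed and homogenized in 0.014 M NaCl made with iron-free water; supernatant iron was measured by AAS, as μg/mouse. Mean ± SD; t test versus iron-loaded vehicle control.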

[4] = Binding affinity to Fe(NO3)3 assessed as stability constant at pH 7.4 after 1 hr; conditions: pH 7.4, 1 h
[5] = tested on: Mus musculus; experiment: Iron chelating activity in iron-overloaded BDF1 mouse assessed as transferrin saturation at 40 mg/kg, ip treated from day 8 to 13 after erythrocyte suspension injection on day 1, 3 and 5 relative to control; type: functional; conditions: route intraperitoneal
How it was run: (§2)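 Iron-loaded male BDF1 mice (10 per group) received ip drug daily on days 8-13, with non-loaded and iron-loaded vehicle-treated control groups. On day 15, blood collected by cardiac puncture under Et2O was pooled per group. Percent transferrin saturation was measured with a standard hematologic kit.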

[6] = tested on: Mus musculus; experiment: Iron chelating activity in iron-overloaded BDF1 mouse assessed as iron level in lung at 40 mg/kg, ip treated from day 8 to 13 after erythrocyte suspension injection on day 1, 3 and 5 by atomic absorption spectroscopic analysis; type: functional; conditions: route intraperitoneal; how it was run: as §1
[7] = tested on: Mus musculus; experiment: Iron chelating activity in iron-overloaded BDF1 mouse assessed as daily urinary iron level at 80 mg/kg, ip treated from day 8 to 13 after erythrocyte suspension injection on day 1, 3 and 5 by atomic absorption spectroscopic analysis; type: functional, Urine; conditions: route intraperitoneal
[8] = tested on: Mus musculus; experiment: Iron chelating activity in iron-overloaded BDF1 mouse assessed as iron level in spleen at 80 mg/kg, ip treated from day 8 to 13 after erythrocyte suspension injection on day 1, 3 and 5 by atomic absorption spectroscopic analysis; type: functional; conditions: route intraperitoneal; how it was run: as §1
[9] = tested on: Mus musculus; experiment: Iron chelating activity in iron-overloaded BDF1 mouse assessed as iron level in spleen at 40 mg/kg, ip treated from day 8 to 13 after erythrocyte suspension injection on day 1, 3 and 5 by atomic absorption spectroscopic analysis; type: functional; conditions: route intraperitoneal; how it was run: as §1
[10] = tested on: Mus musculus; experiment: Iron chelating activity in iron-overloaded BDF1 mouse assessed as iron level in heart at 80 mg/kg, ip treated from day 8 to 13 after erythrocyte suspension injection on day 1, 3 and 5 by atomic absorption spectroscopic analysis; type: functional; conditions: route intraperitoneal; how it was run: as §1
[11] = Binding affinity to FeSO4 assessed as stability constant at pH 7.4 after 1 hr; type: physicochemical; conditions: pH 7.4, 1 h
How it was run: (§3)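 Continuous-variation (Job) method: iron and ligand solutions diluted after 1 h to 10.00 mL with 50 mM barbital buffer (pH 7.4), all containing 0.100 M KNO3. Visible absorbance at λmax was read at several times to confirm equilibrium. Absorbance was plotted against metal/(metal + ligand) to give the stoichiometry and minimum stability constant.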

[12] = tested on: Mus musculus; experiment: Iron chelating activity in iron-overloaded BDF1 mouse assessed as iron level in heart at 40 mg/kg, ip treated from day 8 to 13 after erythrocyte suspension injection on day 1, 3 and 5 by atomic absorption spectroscopic analysis; type: functional; conditions: route intraperitoneal; how it was run: as §1
[13] = tested on: Mus musculus; experiment: Iron chelating activity in iron-overloaded BDF1 mouse assessed as iron level in lung at 80 mg/kg, ip treated from day 8 to 13 after erythrocyte suspension injection on day 1, 3 and 5 by atomic absorption spectroscopic analysis; type: functional; conditions: route intraperitoneal; how it was run: as §1
[14] = tested on: Mus musculus; experiment: Iron chelating activity in iron-overloaded BDF1 mouse assessed as transferrin saturation at 80 mg/kg, ip treated from day 8 to 13 after erythrocyte suspension injection on day 1, 3 and 5 relative to control; type: functional; conditions: route intraperitoneal; how it was run: as §2
[15] = Iron chelating activity assessed as removal of iron from ferritin after 20 hrs by atomic absorption spectrophotometric analysis; type: physicochemical
How it was run: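 Ferritin holding 1.34 mg total Fe was dialyzed at room temperature against 25.0 mL of 1.00 mM ligand solution. Iron in the dialysate was measured by atomic absorption spectroscopy at 20 h.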

[16] = tested on: Mus musculus; experiment: Iron chelating activity in iron-overloaded BDF1 mouse assessed as iron level in liver at 80 mg/kg, ip treated from day 8 to 13 after erythrocyte suspension injection on day 1, 3 and 5 by atomic absorption spectroscopic analysis; type: functional; conditions: route intraperitoneal; how it was run: as §1
[17] = Binding affinity to FeSO4 assessed as stability constant at pH 7.5 after 1 hr; type: physicochemical; conditions: pH 7.5, 1 h
[18] = Binding affinity to Fe(NO3)3 assessed as stability constant at pH 7.5 after 1 hr; type: physicochemical; conditions: pH 7.5, 1 h
[19] = tested on: Mus musculus; experiment: Iron chelating activity in iron-overloaded BDF1 mouse assessed as daily urinary iron level at 50 mg/kg, ip treated from day 8 to 13 after erythrocyte suspension injection on day 1, 3 and 5 by atomic absorption spectroscopic analysis; type: functional, Urine; conditions: route intraperitoneal
[20] = tested on: Mus musculus; experiment: Iron chelating activity in iron-overloaded BDF1 mouse assessed as iron level in liver at 100 mg/kg, ip treated from day 8 to 13 after erythrocyte suspension injection on day 1, 3 and 5 by atomic absorption spectroscopic analysis; type: functional; conditions: route intraperitoneal; how it was run: as §1
[21] = tested on: Mus musculus; experiment: Iron chelating activity in iron-overloaded BDF1 mouse assessed as daily urinary iron level at 100 mg/kg, ip treated from day 8 to 13 after erythrocyte suspension injection on day 1, 3 and 5 by atomic absorption spectroscopic analysis; type: functional, Urine; conditions: route intraperitoneal
[22] = tested on: Mus musculus; experiment: Iron chelating activity in iron-overloaded BDF1 mouse assessed as iron level in liver at 50 mg/kg, ip treated from day 8 to 13 after erythrocyte suspension injection on day 1, 3 and 5 by atomic absorption spectroscopic analysis; type: functional; conditions: route intraperitoneal; how it was run: as §1
[23] = tested on: Mus musculus; experiment: Iron chelating activity in iron-overloaded BDF1 mouse assessed as iron level in spleen at 50 mg/kg, ip treated from day 8 to 13 after erythrocyte suspension injection on day 1, 3 and 5 by atomic absorption spectroscopic analysis; type: functional; conditions: route intraperitoneal; how it was run: as §1
[24] = tested on: Mus musculus; experiment: Iron chelating activity in iron-overloaded BDF1 mouse assessed as iron level in heart at 100 mg/kg, ip treated from day 8 to 13 after erythrocyte suspension injection on day 1, 3 and 5 by atomic absorption spectroscopic analysis; type: functional; conditions: route intraperitoneal; how it was run: as §1
[25] = tested on: Mus musculus; experiment: Iron chelating activity in iron-overloaded BDF1 mouse assessed as iron level in spleen at 100 mg/kg, ip treated from day 8 to 13 after erythrocyte suspension injection on day 1, 3 and 5 by atomic absorption spectroscopic analysis; type: functional; conditions: route intraperitoneal; how it was run: as §1
[26] = tested on: Mus musculus; experiment: Iron chelating activity in iron-overloaded BDF1 mouse assessed as iron level in heart at 50 mg/kg, ip treated from day 8 to 13 after erythrocyte suspension injection on day 1, 3 and 5 by atomic absorption spectroscopic analysis; type: functional; conditions: route intraperitoneal; how it was run: as §1
[27] = tested on: Mus musculus; experiment: Iron chelating activity in iron-overloaded BDF1 mouse assessed as iron level in lung at 50 mg/kg, ip treated from day 8 to 13 after erythrocyte suspension injection on day 1, 3 and 5 by atomic absorption spectroscopic analysis; type: functional; conditions: route intraperitoneal; how it was run: as §1
[28] = Binding affinity to Fe(NO3)3 assessed as stability constant at pH 7.4 after 1 hr; type: physicochemical; conditions: pH 7.4, 1 h; how it was run: as §3
[29] = tested on: Mus musculus; experiment: Iron chelating activity in iron-overloaded BDF1 mouse assessed as transferrin saturation at 100 mg/kg, ip treated from day 8 to 13 after erythrocyte suspension injection on day 1, 3 and 5 relative to control; type: functional; conditions: route intraperitoneal; how it was run: as §2
[30] = tested on: Mus musculus; experiment: Iron chelating activity in iron-overloaded BDF1 mouse assessed as iron level in lung at 100 mg/kg, ip treated from day 8 to 13 after erythrocyte suspension injection on day 1, 3 and 5 by atomic absorption spectroscopic analysis; type: functional; conditions: route intraperitoneal; how it was run: as §1
[31] = tested on: Mus musculus; experiment: Iron chelating activity in iron-overloaded BDF1 mouse assessed as transferrin saturation at 50 mg/kg, ip treated from day 8 to 13 after erythrocyte suspension injection on day 1, 3 and 5 relative to control; type: functional; conditions: route intraperitoneal; how it was run: as §2
[32] = tested on: Mus musculus; experiment: Iron chelating activity in iron-overloaded BDF1 mouse assessed as iron level in liver at 125 mg/kg, ip treated from day 8 to 13 after erythrocyte suspension injection on day 1, 3 and 5 by atomic absorption spectroscopic analysis; type: functional; conditions: route intraperitoneal; how it was run: as §1
[33] = Binding affinity to Fe(NO3)3 assessed as stability constant; type: physicochemical
How it was run: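 Minimum stability constant and stoichiometry were found by continuous variation (Job plot). Metal and ligand solutions stood 1 h and were then diluted with 50 mM barbital buffer (pH 7.4) containing 0.100 M KNO3. Visible absorbance at λmax was read at several times to confirm equilibrium. Absorbance was plotted against metal/(metal + ligand).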

[34] = tested on: Mus musculus; experiment: Iron chelating activity in iron-overloaded BDF1 mouse assessed as iron level in heart at 125 mg/kg, ip treated from day 8 to 13 after erythrocyte suspension injection on day 1, 3 and 5 by atomic absorption spectroscopic analysis; type: functional; conditions: route intraperitoneal; how it was run: as §1
[35] = tested on: Mus musculus; experiment: Iron chelating activity in iron-overloaded BDF1 mouse assessed as daily urinary iron level at 125 mg/kg, ip treated from day 8 to 13 after erythrocyte suspension injection on day 1, 3 and 5 by atomic absorption spectroscopic analysis; type: functional, Urine; conditions: route intraperitoneal
[36] = tested on: Mus musculus; experiment: Iron chelating activity in iron-overloaded BDF1 mouse assessed as iron level in spleen at 125 mg/kg, ip treated from day 8 to 13 after erythrocyte suspension injection on day 1, 3 and 5 by atomic absorption spectroscopic analysis; type: functional; conditions: route intraperitoneal; how it was run: as §1
[37] = tested on: Mus musculus; experiment: Iron chelating activity in iron-overloaded BDF1 mouse assessed as transferrin saturation at 125 mg/kg, ip treated from day 8 to 13 after erythrocyte suspension injection on day 1, 3 and 5 relative to control; type: functional; conditions: route intraperitoneal; how it was run: as §2
[38] = tested on: Mus musculus; experiment: Iron chelating activity in iron-overloaded BDF1 mouse assessed as iron level in lung at 125 mg/kg, ip treated from day 8 to 13 after erythrocyte suspension injection on day 1, 3 and 5 by atomic absorption spectroscopic analysis; type: functional; conditions: route intraperitoneal; how it was run: as §1

Row | SMILES | Activity [1] | Activity [2] | Activity [3] | Activity [5] | Activity [6] | Activity [7] | Activity [8] | Activity [9] | Activity [10] | Activity [11] | Activity [12] | Activity [13] | Activity [14] | Activity [15] | Activity [16] | Activity [33] | other results
1 | N/C(S)=N/N=C/c1ccccn1 | 0.3% |  |  |  |  |  |  |  |  |  |  |  |  |  |  |  | 
2 | NC(=S)N/N=C/c1cnccn1 | 0.3% | 1.1 µg | 171 µg | 58% | 15.4 µg | 1.1 µg | 14.6 µg | 16.7 µg | 9.4 µg | > 17 | 9.2 µg | 16.1 µg | 44% | 1.4 µM | 156 µg |  | Activity [4]: > 25
3 | S=C([S-])N/N=C/c1cnccn1.[Na+] | 0.4% | 1.4 µg | 193 µg | 51% | 14.8 µg | 5.5 µg | 18.6 µg | 14 µg | 10.6 µg |  | 8.5 µg | 17.7 µg | 27% | 48.8 µM | 176 µg |  | Activity [17]: > 17; Activity [18]: > 25
4 | C(=N\Nc1cnccn1)/c1cnccn1 | 0.1% |  |  |  |  |  |  |  |  | 16.4 |  |  |  | < 1 µM |  |  | Activity [19]: 3.4 µg; Activity [20]: 164 µg; Activity [21]: 4.9 µg; Activity [22]: 174 µg; Activity [23]: 16.4 µg; Activity [24]: 7.6 µg; Activity [25]: 14.9 µg; Activity [26]: 7.4 µg; Activity [27]: 14.6 µg; Activity [28]: > 27; Activity [29]: 38%; Activity [30]: 12.8 µg; Activity [31]: 44%
5 | CC(=O)N(O)CCCCCNC(=O)CCC(=O)N(O)CCCCCNC(=O)CCC(=O)N(O)CCCCCN [DEFEROXAMINE] | 1% |  |  |  |  |  |  |  |  |  |  |  |  | 25.2 µM |  | 30.6 | Activity [32]: 132 µg; Activity [34]: 9.4 µg; Activity [35]: 3 µg; Activity [36]: 19.2 µg; Activity [37]: 75%; Activity [38]: 16.4 µg
6 | O=c1cccccc1O [TROPOLONE] | 19.7% |  |  |  |  |  |  |  |  |  |  |  |  | 4.1 µM |  | 10.5 | 
